Shown are actives, neighbours in structure and some others; about 5.9% of the full set was active somewhere.
Pf Dd2 growth = blocks growth of Plasmodium falciparum Dd2 parasites | P. falciparum Dd2 growth, SYBR Green, 72 h; hits give low values | activity change, % at 10 µM | hit rate 2.3% among 94,000; in the data active = activity change below about -80%; inconclusive = no clear call, values can overlap the other calls
T cruzi growth-1 = inhibitors of T. cruzi proliferation. T. cruzi beta-gal in NIH3T3, GalScreen luminescence, 90 h. inhibition, % at 8.34 µM. hit rate 5.9% among 77,000;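 active = mean inhibition above about 93%, with at least 55% of replicates each passing it, limit read from the data, passing the limit was not always enough; inconclusive = only one of those two conditions holds; inactive = neither condition holds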
IDH1 mut inh = blocks human IDH1 R132H reductase activity; AID 624101; hit rate 0.18% among 70,000; diaphorase/resazurin fluorescence, 60 min; inhibition, % at 10 µM; O75874; in the data active = inhibition above about 34%; inconclusive = no clear call, values can overlap the other calls; inactive = below about 11%
Target sequence (O75874 whole entry R132H): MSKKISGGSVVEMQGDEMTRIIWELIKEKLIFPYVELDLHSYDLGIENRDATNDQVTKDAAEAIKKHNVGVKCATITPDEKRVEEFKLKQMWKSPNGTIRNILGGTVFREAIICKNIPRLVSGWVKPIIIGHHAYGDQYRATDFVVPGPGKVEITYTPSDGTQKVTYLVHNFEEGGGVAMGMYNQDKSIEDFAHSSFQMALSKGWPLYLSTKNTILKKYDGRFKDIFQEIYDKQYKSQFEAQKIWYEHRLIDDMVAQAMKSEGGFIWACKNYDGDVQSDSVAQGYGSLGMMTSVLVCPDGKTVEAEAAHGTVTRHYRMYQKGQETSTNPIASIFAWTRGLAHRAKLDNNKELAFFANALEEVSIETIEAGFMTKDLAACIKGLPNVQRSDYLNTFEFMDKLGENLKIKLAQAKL
KDM4C inh = KDM4C (human) demethylase inhibition; GST-KDM4C 2-372, H3K9me3 peptide, LANCE TR-FRET; AID 720574; inhibition, % at 12.5 µM; Q9H3R0; hit rate 0.15% among 96,000;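 active = mean replicate inhibition above about 25%, with at least 55% of replicates also reaching it, limit read from the data, passing the limit was not always enough; inconclusive = only one of those two conditions met; inactive = neither condition met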
Target sequence (Q9H3R0 2-372 limits assumed): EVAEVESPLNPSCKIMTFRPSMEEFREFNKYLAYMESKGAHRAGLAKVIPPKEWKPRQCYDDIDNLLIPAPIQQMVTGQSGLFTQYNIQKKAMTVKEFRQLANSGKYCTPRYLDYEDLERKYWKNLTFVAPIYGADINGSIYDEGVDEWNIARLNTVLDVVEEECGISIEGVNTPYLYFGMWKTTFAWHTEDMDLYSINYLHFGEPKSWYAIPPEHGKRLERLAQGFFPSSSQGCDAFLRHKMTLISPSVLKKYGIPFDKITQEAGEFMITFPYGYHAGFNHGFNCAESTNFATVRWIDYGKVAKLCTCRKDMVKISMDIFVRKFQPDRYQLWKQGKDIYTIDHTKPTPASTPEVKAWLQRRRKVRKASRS
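System: N-terminal GST-fused human GASC-1 (KDM4C) fragment, residues 2-372; amount: enzyme final amount 10 nM; incubation: reaction 30 min RT, detection step 1 h RT; medium: HEPES buffer, pH 7.5, plus ascorbate; technique: LANCE TR-FRET, Eu antibody, ULight-streptavidin, EDTA, ex 340 nm, em 618/671 nm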
T cruzi growth-2 = Trypanosoma cruzi proliferation inhibition | shares compounds with T cruzi growth-1 | T. cruzi beta-gal in NIH3T3, GalScreen luminescence, 90 h | hit rate 72% among 5,600 | inhibition, % at 8.35 µM;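 active = mean replicate inhibition above about 95% and at least 55% of replicates individually reaching it, limit read from the data; inconclusive = only one of the two criteria is met; inactive = neither criterion is met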
T cruzi growth-3 = blocks T. cruzi growth in NIH3T3 host cells | shares compounds with T cruzi growth-1 | T. cruzi beta-gal in NIH3T3, GalScreen luminescence, 90 h | hit rate 21% among 5,600 | inhibition, % at 2.09 µM | AID 651740;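 active = mean inhibition above about 95%, with at least 55% of replicates also reaching it, limit read from the data; inconclusive = meets just one of the two conditions; inactive = meets neither condition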
NIH3T3 tox = kills mouse NIH/3T3 fibroblasts. shares compounds with T cruzi growth-1. NIH/3T3 viability, CellTiter-Glo ATP luminescence, 90 h. cytotoxicity (signal decrease), % at 8.35 µM. hit rate 14% among 5,600. AID 651742;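 active = mean signal decrease across replicates above about 35% based on untreated-well scatter, with enough replicates individually passing, limit read from the data; inconclusive = no rule stated though some were filed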
NIH3T3 tox 2 = kills mouse NIH/3T3 fibroblasts. shares compounds with T cruzi growth-1. NIH/3T3 viability, CellTiter-Glo ATP luminescence, 90 h. inhibition, % at 24.9 µM. hit rate 56% among 5,600;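 active = mean loss of cell viability signal at or above a set limit, and enough replicates individually reaching it; inconclusive = meets only the mean limit or only the replicate share; inactive = meets neither condition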
Numbers stand for hits; 0 = inactive; ? = inconclusive; - = not tested or not shown.

SMILES | Pf Dd2 growth | T cruzi growth-1 | IDH1 mut inh | KDM4C inh | T cruzi growth-2 | T cruzi growth-3 | NIH3T3 tox | NIH3T3 tox 2
Oc1ccccc1C1=Nc2ccccc2N=C(c2ccc(Cl)cc2)C1 | - | - | 0 | - | - | - | - | -
C[C@H](CO)N1C[C@H](C)[C@H](CN(C)Cc2ccc(F)cc2)Oc2ncc(C#Cc3ccccc3)cc2C1=O | 0 | ? | 0 | 0 | 102.8 | 0 | 0 | 101.1
C[C@H](CO)N1C[C@H](C)[C@@H](CN(C)C(=O)CCCN(C)C)OCCCC[C@H](C)Oc2ccc(NC(=O)Nc3cccc4ccccc34)cc2C1=O | 0 | 0 | 0 | 0 | - | - | - | -
C[C@H]1CN([C@@H](C)CO)C(=O)c2cc(NC(=O)C3CCCCC3)ccc2O[C@@H]1CN(C)Cc1ccc(-c2ccccc2)cc1 | 0 | 104 | - | 0 | 109 | 0 | 0 | 0
CN(C)C(=O)C[C@@H]1C[C@H]2c3cc(NS(=O)(=O)c4ccc(F)cc4)ccc3O[C@H]2[C@@H](CO)O1 | 0 | ? | 0 | 0 | 0 | 0 | 0 | 0
COc1ccc(C)cc1Nc1nc(N)nc(-c2oc3ccccc3c2C)n1 | - | - | 0 | - | - | - | - | -
CC(C)CC#Cc1ccc2c(c1)O[C@@H](CN(C)C(=O)c1ccccc1)[C@@H](C)CN([C@H](C)CO)S2(=O)=O | 0 | - | 0 | 0 | - | - | - | -
COc1ccc(CNC(=O)c2cc3c(c(-c4cccc(-c5cccc(C#N)c5)c4)n2)[C@H](CCO)N([S@@](=O)C(C)(C)C)C3)cc1 | 0 | 0 | 0 | 0 | - | - | - | -
CO[C@@H](CN(C)S(=O)(=O)c1ccc(C)cc1)[C@@H](C)CN(Cc1ccccc1Cl)[C@H](C)CO | 0 | 100.2 | 0 | 0 | 95.3 | 0 | ? | 51.0
Cc1ccc(S(=O)(=O)Nc2ccc3c(c2)C(=O)N([C@@H](C)CO)C[C@H](C)[C@@H](CN(C)S(=O)(=O)c2ccccc2)OCCCC[C@H](C)O3)cc1 | 0 | 102.3 | - | 0 | 109.4 | 0 | 0 | 0
CN(C)C(=O)c1cccc(-c2ccc3c(c2)[C@H]2[C@H](CCN2C(=O)c2ccccc2F)[C@@H](CO)N3)c1 | 0 | 101.0 | - | 0 | 103.7 | 0 | 0 | 0
CCNC(=O)[C@@H]1[C@@H](CO)[C@@H]2Cn3c(ccc(-c4ccccc4OC)c3=O)[C@@H]2N1CC | 0 | 0 | - | 0 | - | - | - | -
Cc1c(Cl)cccc1NC(=O)CN(c1ccc(I)cc1)S(C)(=O)=O | - | - | 0 | - | - | - | - | -
Cc1ccccc1S(=O)(=O)N1CC[C@@H]2[C@H]1c1cc(-c3ccccc3F)ccc1N[C@@H]2CO | 0 | 0 | - | 0 | - | - | - | -
COc1ccccc1CNC(=O)C[C@H]1C[C@@H]2c3cc(NC(=O)Nc4ccc(C(F)(F)F)cc4)ccc3O[C@@H]2[C@@H](CO)O1 | ? | 140.5 | 0 | 0 | 110.4 | 100.6 | 0 | 0
COC(=O)c1ccc(NC(=O)CN(c2ccc(C)cc2C)S(C)(=O)=O)cc1 | - | - | 0 | - | - | - | - | -
Cc1ccccc1-c1ccc([C@@H]2[C@H](CO)N3CCCCN(C(=O)NC4CCCC4)C[C@@H]23)cc1 | 0 | 118 | - | 0 | 106 | 0 | 0 | 105
C[C@@H]1CN([C@H](C)CO)S(=O)(=O)c2ccc(C#CC3CC3)cc2O[C@@H]1CN(C)C(=O)Cc1ccncc1 | 0 | ? | - | 0 | 102 | 0 | 0 | 0
CC(=O)N(C)C[C@H]1[C@H](c2ccccc2)[C@@H](CO)N1C(=O)C1CCC1 | 0 | 100.7 | - | 0 | 0 | 0 | 0 | 0
CC(C)CC#Cc1ccc2c(c1)O[C@H](CN(C)C(=O)Cc1ccncc1)[C@@H](C)CN([C@@H](C)CO)S2(=O)=O | 0 | ? | 0 | 0 | - | - | - | -
Cn1cnc(CCNC(=O)C[C@@H]2CC[C@H]3[C@@H](COC[C@H](O)CN3C(=O)Nc3ccc(C(F)(F)F)cc3)O2)c1 | 0 | 0 | - | 0 | - | - | - | -
CC(C)CC#Cc1ccc2c(c1)O[C@@H](CN(C)CC1CCOCC1)[C@@H](C)CN([C@@H](C)CO)S2(=O)=O | 0 | ? | 0 | 0 | 110 | ? | 0 | 105
COc1cccc(S(=O)(=O)N2CCCCN3[C@H](CO)[C@H](c4ccc(-c5ccncc5)cc4)[C@@H]3C2)c1 | 0 | 113.0 | - | 0 | 109.3 | 103.6 | 0 | 0
COc1ccc(C(=O)CSc2nnc(-c3ccccc3)n2-c2ccccc2)cc1 | - | - | 0 | - | - | - | - | -
COc1ccc(S(=O)(=O)N2CCCCN3[C@H](C2)[C@@H](c2ccc(C#CCC(C)C)cc2)[C@@H]3CO)cc1 | 0 | 0 | - | 0 | - | - | - | -
SMILES | Pf Dd2 growth | T cruzi growth-1 | IDH1 mut inh | KDM4C inh | T cruzi growth-2 | T cruzi growth-3 | NIH3T3 tox | NIH3T3 tox 2
CSc1nc2n(n1)C(=O)CC(C)(C)N2 | - | - | 0 | - | - | - | - | -
C[C@@H]1CN([C@@H](C)CO)S(=O)(=O)c2ccc(C3=CCCC3)cc2O[C@H]1CN(C)CC1CCCC1 | 0 | 107 | 0 | 0 | 97 | 0 | 41 | 105
C[C@@H]1CN([C@H](C)CO)C(=O)c2ccccc2-c2ccccc2CO[C@@H]1CN(C)C(=O)Cc1ccccc1 | 0 | 102 | 0 | 0 | 0 | 0 | 0 | 0
C[C@H]1CN([C@@H](C)CO)C(=O)c2c(c3ccccc3n2C)-c2ccccc2CO[C@@H]1CN(C)Cc1ccc(Cl)c(Cl)c1 | -88 | - | - | 0 | - | - | - | -
COCCN(C[C@H]1[C@@H](c2ccccc2)[C@H](CO)N1C(C)=O)C(=O)c1ccncc1 | 0 | ? | - | 0 | 0 | 0 | 0 | 0
CCOC(=O)c1cc(-c2ccccc2)n(CCNC(=O)OC(C)(C)C)c1C | - | - | 0 | - | - | - | - | -
CCC1=C/C(=C\N(C)c2ccccc2)C(=O)S1 | - | - | 0 | - | - | - | - | -
COc1cccc(S(=O)(=O)N2CCCCN3[C@H](C2)[C@@H](c2ccc(C#CCC(C)C)cc2)[C@@H]3CO)c1 | 0 | 0 | - | 0 | - | - | - | -
COc1ccc(C(=O)CSc2nnc(-c3ccc(C)cc3)n2-c2ccc(C)cc2)cc1 | - | - | 0 | - | - | - | - | -
C=C(C(=O)O[C@H]1C/C=C(/C)C[C@H](O)[C@H]2[C@H](C)C(=O)O[C@@H]2/C=C\1C)[C@@H]1CCC(=C)[C@@H]2C[C@H](O[C@@H]3O[C@H](CO[C@H]4OC[C@](O)(CO)[C@H]4O)[C@@H](O)[C@H](O)[C@H]3O)C(=C)[C@@H]2C1 | - | - | 0 | - | - | - | - | -
N#C[C@H]1[C@@H](c2ccc(/C=C/c3ccccc3)cc2)[C@@H](CO)N1C(=O)C1CC1 | 0 | ? | - | 0 | 106 | 0 | 0 | 35
Cc1ccc(S(=O)(=O)N2CC[C@@H]3[C@H](CO)Nc4ccc(C#Cc5ccccc5F)cc4[C@@H]32)cc1 | 0 | 0 | - | 0 | - | - | - | -
C[C@H](O)C#Cc1ccc2c(c1)O[C@@H](CN(C)Cc1ccncc1)[C@H](C)CN([C@H](C)CO)S2(=O)=O | 0 | 113 | 0 | 0 | 100 | 0 | 0 | 39
COC(=O)[C@H]1[C@H](CO)[C@H]2Cn3c(ccc(-c4ccccc4OC)c3=O)[C@H]2N1CC1CCOCC1 | 0 | 0 | - | 0 | - | - | - | -
C/C=C/c1ccc2c(c1)O[C@@H](CN(C)Cc1ccc(F)cc1)[C@H](C)CN([C@@H](C)CO)S2(=O)=O | 0 | 118 | 0 | 0 | 99 | 105 | 54 | 104
O=C(C[C@@H]1CC[C@@H]2[C@H](COC[C@H](O)CN2C(=O)Nc2ccc(Cl)cc2)O1)NCCc1ccncc1 | 0 | 99 | - | 0 | 99 | 0 | 0 | 0
COc1ccc(S(=O)(=O)N2C[C@@H](O)COC[C@@H]3O[C@@H](CC(=O)NCc4ccc(Cl)c(Cl)c4)CC[C@H]32)cc1 | 0 | 168 | - | 0 | 0 | 0 | 0 | 42

From PubChem
